We go through 36 compounds from ChEMBL document CHEMBL3272283, “Contraceptive agents from cycloaddition reactions of diarylcyclopropenones and diarylthiirene 1, 1-dioxides” (J Med Chem, 1976).

Calls of active or inactive are those of the source. The calls are words filed in the database; no cut-off is given here.

The species entered for one series is Rattus norvegicus. Nature of the series: Estrogenic activity in adult ovariectomized rat assessed as induction of uterine growth. In kind it is functional, organism-based.
Conditions: not given
As for `O=C1C(c2ccccc2)=C(c2ccccc2)[C@H]2C3CCC(C3)[C@@]12N1CCCCC1` (relative stereo), the outcome was Active.

The species named for a further series is Rattus norvegicus. The experiment in a line: Antiestrogenic activity in rat. Type of series: functional, organism-based.
Conditions: not given
With `O=C1C(c2ccccc2)=C(c2ccccc2)[C@H]2C3CCC(C3)[C@@]12N1CCCCC1` (relative stereo), the outcome was inactive.

Another series relates to Hamster. The experiment in a line: Uterotrophic activity in hamster. To be noted: Cricetinae; Uterus. In kind it is functional, organism-based.
In the case of `O=C1C(c2ccccc2)=C(c2ccccc2)[C@H]2C3CCC(C3)[C@@]12N1CCCCC1` (relative stereo), the result was Active.

A further series deals with Rattus norvegicus. Nature of the series: Antideciduomal activity in pseudopregnant rat administered once in weekly. Type of series: functional, organism-based.
Conditions: not given
Consider `O=C1C(c2ccccc2)=C(c2ccccc2)[C@H]2C3CCC(C3)[C@@]12N1CCCCC1` (relative stereo), for which the outcome was Active.

The species entered for another series is Rattus norvegicus. Nature of the series: Estrogenic activity in rat assessed as increase of uterine weight. In kind it is functional, organism-based.
Conditions: not given
Regarding `O=C1C(c2ccccc2)=C(c2ccccc2)[C@H]2C3CCC(C3)[C@@]12N1CCCCC1` (relative stereo), the result was Active.

Another series is filed under the species Rattus norvegicus. Nature of the series: Estrogenic activity in immature rat assessed as induction of vaginal opening. Type of series: functional, organism-based.
Conditions: not given
Turning to `O=C1C(c2ccccc2)=C(c2ccccc2)[C@H]2C3CCC(C3)[C@@]12N1CCCCC1` (relative stereo), the result was Active.

The species named for the next series is Oryctolagus cuniculus. Nature of the series: Estrogenic activity in immature rabbit uterus assessed as Clauberg progestational response. In kind it is functional, tissue-based.
Conditions: not given
For the compound `O=C1C(c2ccccc2)=C(c2ccccc2)[C@H]2C3CCC(C3)[C@@]12N1CCCCC1` (relative stereo), the outcome was inactive.

For another series, the system named is Rhesus monkey. The experiment in a line: Toxicity in rhesus monkey up to 800 mg/kg, po. In kind it is organism-based, Macaca mulatta. The arrangement: dose 800 mg/kg, route oral. The settings on record: in vivo.
With `O=C1C(c2ccccc2)=C(c2ccccc2)[C@H]2C3CCC(C3)[C@@]12N1CCCCC1` (relative stereo), the Activity result is recorded as “Non-toxic”.

Another series has as its system Rattus norvegicus. Nature of the series: Antifertility activity in 1 to 9 days pregnancy Charles River CD rat assessed as reduction in number of viable fetuses at 25 mg/kg, po. Type of series: functional.
Conditions: not given
In a few lines: (§1)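 Adult females (rats: Charles River CD; hamsters: Lakeview LAK/LVG-SVR) kept under reversed light (dark 6 a.m.-6 p.m.). Caged with proven-fertile males at 9:00 a.m.; plug or vaginal sperm at 3:00 p.m. marked day 0. Oral dosing generally days 1-9, groups of five; killed day 11. Living fetuses, resorptions and implantation sites counted against controls. Score by % fewer viable fetuses: A <24%, +1 25-49%, +2 50-74%, +3 75-99%, +4 none living.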
As to `O=C1C(c2ccccc2)=C(c2ccccc2)C2CCc3ccccc3[C@@]12N1CCCC1` (some centres not stated), the Activity was found to be 50%.

Regarding `COc1ccc(C2=C(c3ccc(OC)cc3)[C@H]3C4CCC(C4)[C@@]3(N3CCCC3)C2=O)cc1` (relative stereo), the Activity is given as 0%.

`CN(C)[C@]12C(=O)C(c3ccccc3)=C(c3ccccc3)[C@H]1C1CCC2C1` (relative stereo): the Activity is 0%.

Regarding `O=C(/C(=C(\C1=CCCCc2ccccc21)c1ccccc1)c1ccccc1)N1CCCC1`, the Activity was 0%.

`O=C1C(c2ccc(Cl)cc2)=C(c2ccc(Cl)cc2)[C@H]2C3CCC(C3)[C@@]12N1CCCCC1` (relative stereo): the Activity came to 0%.

Regarding `O=C1C(c2ccccc2)=C(c2ccccc2)[C@H]2C3CCC(C3)[C@@]12N1CCCCCC1` (relative stereo), the Activity came to 100%.

Take `O=S1(=O)C(c2ccc(Cl)cc2)=C1c1ccc(Cl)cc1`: the result was inactive.

For `O=C1C(c2ccc(Cl)cc2)=C(c2ccc(Cl)cc2)[C@H]2C3CCC(C3)[C@@]12N1CCCC1` (relative stereo), the Activity is reported as 0%.

With `O=C(/C(=C(\C1=Cc2ccccc2CC1)c1ccccc1)c1ccccc1)N1CCCCC1`, the Activity is listed as 100%.

For the compound `O=C1C(c2ccccc2)=C(c2ccccc2)C2CC3CCC(C3)[C@@]12N1CCCC1` (some centres not stated), the Activity worked out at 0%.

For the compound `COc1ccc(-c2c(-c3ccc(OC)cc3)c2=O)cc1`, the outcome was inactive.

As for `O=C1C(c2ccccc2)C(c2ccccc2)C2C3CCC(C3)[C@@]12N1CCCC1` (some centres not stated), the Activity is on record as 25%.

As for `O=C(/C(=C(\C=C1/CC=CCC1)c1ccccc1)c1ccccc1)N1CCCC1`, the Activity is recorded as 0%.

With `O=S1(=O)C(c2ccc(Cl)cc2)=C(c2ccc(Cl)cc2)C2C3CCC(C3)[C@]21N1CCCC1` (some centres not stated), the Activity came out at 0%.

In the case of `O=c1c(-c2ccccc2)c1-c1ccccc1`, the outcome was inactive.

Take `O=C1C(c2ccccc2)=C(c2ccccc2)[C@H]2C3CCC(C3)[C@@]12N1CCCC1` (relative stereo): the Activity is reported as 100%.

Take `O=S1(=O)C(c2ccccc2)=C(c2ccccc2)C2C3CCC(C3)[C@]21N1CCCCC1` (some centres not stated): the Activity came to 100%.

Regarding `O=C(/C(=C(\C=C1CCCCC1)c1ccccc1)c1ccccc1)N1CCCC1`, the Activity was 0%.

For the compound `O=C(/C(=C(\C1=CC2CCC1CC2)c1ccccc1)c1ccccc1)N1CCCCC1`, the Activity is on record as 0%.

For `O=C1C(c2ccccc2)=C(c2ccccc2)[C@H]2C3CCC(C3)[C@@]12N1CCCCC1` (relative stereo), the Activity was 100%.

As for `O=C1C(c2ccccc2)=C(c2ccccc2)C2C3CCC(CC3)[C@@]12N1CCCCC1` (some centres not stated), the Activity is 100%.

Take `O=S1(=O)C(c2ccccc2)=C(c2ccccc2)C2C3CCC(C3)[C@]21N1CCCC1` (some centres not stated): the Activity came out at 75%.

`O=S1(=O)C(c2ccccc2)=C1c1ccccc1`: the outcome was inactive.

On to `O=C1C(c2ccccc2)=C(c2ccccc2)[C@H]2C3CCC(C3)[C@@]12N1CCOCC1` (relative stereo), for which the Activity stood at 0%.

As to `O=C1C(c2cccs2)=C(c2cccs2)C2C3CCC(C3)[C@@]12N1CCCCC1` (some centres not stated), the Activity stood at 0%.

As for `O=C1C(c2ccccc2)=C(c2ccccc2)C2C3CCC(C3)C[C@@]12N1CCCCC1` (some centres not stated), the Activity was 100%.

As to `O=C(/C(=C(\C1=CCCc2ccccc21)c1ccccc1)c1ccccc1)N1CCCC1`, the Activity amounted to 0%.

In the case of `O=c1c(-c2ccc(Cl)cc2)c1-c1ccc(Cl)cc1`, the result was inactive.

For the compound `O=C(/C(=C(\C1=CC2CCC(C1)C2)c1ccccc1)c1ccccc1)N1CCCCC1` (configuration not stated), the Activity stood at 0%.

Consider `CC(C)=C/C(=C(\C(=O)N1CCCC1)c1ccccc1)c1ccccc1`, for which the Activity is 100%.

As to `O=C1C(c2ccccc2)=C(c2ccccc2)C2C3CC(C4C=CCC43)[C@@]12N1CCCC1` (some centres not stated), the Activity came out at 0%.

On to `CC1=C(/C(=C(\C(=O)N2CCCC2)c2ccccc2)c2ccccc2)C2CCC1C2` (configuration not stated), for which the Activity is recorded as 0%.

For the compound `O=C1C(c2ccccc2)=C(c2ccccc2)C2C3CC(C[C@]12N1CCCC1)c1ccccc13` (some centres not stated), the Activity is 100%.

The next series relates to Rattus norvegicus. Nature of the series: Antifertility activity in 1 to 9 days pregnancy Charles River CD rat assessed as reduction in number of viable fetuses at 50 mg/kg, po.
Conditions: not given
Type of series: functional. In a few lines:
as §1
For `O=C(/C(=C(\C1=Cc2ccccc2CC1)c1ccccc1)c1ccccc1)N1CCCC1`, the Activity was found to be 100%.

The next series has as its system Rattus norvegicus. Nature of the series: Antifertility activity in 1 to 9 days pregnancy Charles River CD rat assessed as reduction in number of viable fetuses at 5 mg/kg, po. In kind it is functional.
Conditions: not given
In a few lines:
as §1
As to `C[C@@]12C(c3ccccc3)=C(c3ccccc3)C(=O)[C@]1(N1CCCC1)C1CCC2C1` (relative stereo), the Activity worked out at 0%.

For the compound `CC(C)=C/C(=C(\C(=O)N1CCCC1)c1ccccc1)c1ccccc1`, the result was inactive.

As to `O=C(/C(=C(\C1=Cc2ccccc2CC1)c1ccccc1)c1ccccc1)N1CCCC1`, the outcome was inactive.

For the compound `CN1CCN([C@]23C(=O)C(c4ccccc4)=C(c4ccccc4)[C@H]2C2CCC3C2)CC1` (relative stereo), the Activity was 75%.

A further series deals with Hamster. The experiment in a line: Antifertility activity in 1 to 9 days pregnancy hamster assessed as reduction in number of viable fetuses at 50 mg/kg, po. Type of series: functional, Cricetinae.
Conditions: not given
In a few lines:
as §1
For the compound `O=C1C(c2ccccc2)=C(c2ccccc2)[C@H]2C3CCC(C3)[C@@]12N1CCCCCC1` (relative stereo), the Activity was 0%.

Consider `O=C1C(c2ccccc2)=C(c2ccccc2)[C@H]2C3CCC(C3)[C@@]12N1CCCC1` (relative stereo), for which the Activity came to 0%.

`O=C1C(c2ccccc2)=C(c2ccccc2)[C@H]2C3CCC(C3)[C@@]12N1CCCCC1` (relative stereo): the Activity is 100%.

For the compound `O=C1C(c2ccccc2)=C(c2ccccc2)C2C3CC(C[C@]12N1CCCC1)c1ccccc13` (some centres not stated), the Activity is reported as 25%.

A further series relates to Hamster. Nature of the series: Antifertility activity in 1 to 9 days pregnancy hamster assessed as reduction in number of viable fetuses at 10 mg/kg, po. Type of series: functional, Cricetinae.
Conditions: not given
In outline:
as §1
Take `O=C1C(c2ccccc2)=C(c2ccccc2)[C@H]2C3CCC(C3)[C@@]12N1CCCCC1` (relative stereo): the Activity is 25%.

For the next series, the system named is Rattus norvegicus. The experiment in a line: Antifertility activity in 1 to 9 days pregnancy Charles River CD rat assessed as abortion of implanted embryos at 25 mg/kg, po qd for 9 days. The arrangement: dose 25 mg/kg.
Conditions: not given
In kind it is functional, organism-based. In a few lines: as §1
`O=C1C(c2ccccc2)=C(c2ccccc2)[C@H]2C3CCC(C3)[C@@]12N1CCCCCC1` (relative stereo): the outcome was Active.

For `O=C1C(c2ccccc2)=C(c2ccccc2)[C@H]2C3CCC(C3)[C@@]12N1CCCC1` (relative stereo), the result was Active.

Take `O=C1C(c2ccccc2)=C(c2ccccc2)[C@H]2C3CCC(C3)[C@@]12N1CCCCC1` (relative stereo): the result was Active.

For the compound `O=C1C(c2ccccc2)=C(c2ccccc2)C2C3CCC(CC3)[C@@]12N1CCCCC1` (some centres not stated), the result was Active.

For `O=C1C(c2ccccc2)=C(c2ccccc2)C2C3CCC(C3)C[C@@]12N1CCCCC1` (some centres not stated), the outcome was Active.

For `O=C1C(c2ccccc2)=C(c2ccccc2)C2C3CC(C[C@]12N1CCCC1)c1ccccc13` (some centres not stated), the result was Active.

In the case of `CN1CCN([C@]23C(=O)C(c4ccccc4)=C(c4ccccc4)[C@H]2C2CCC3C2)CC1` (relative stereo), the outcome was Active.

For a further series, the species on record is Rattus norvegicus. The experiment in a line: Estrogenic activity in immature rat. In kind it is functional, organism-based.
Conditions: not given
Turning to `O=C1C(c2ccccc2)=C(c2ccccc2)[C@H]2C3CCC(C3)[C@@]12N1CCCCC1` (relative stereo), the result was Active.

For another series, the species on record is Rattus norvegicus. The experiment in a line: Estrogenic activity in adult ovariectomized rat. Type of series: functional, organism-based.
Conditions: not given
`O=C1C(c2ccccc2)=C(c2ccccc2)[C@H]2C3CCC(C3)[C@@]12N1CCCCC1` (relative stereo): the outcome was Active.

The species entered for the next series is Rattus norvegicus. Nature of the series: Estrogenic activity in adult ovariectomized rat assessed as induction of vaginal opening and cornification. In kind it is functional, organism-based.
Conditions: not given
With `O=C1C(c2ccccc2)=C(c2ccccc2)[C@H]2C3CCC(C3)[C@@]12N1CCCCC1` (relative stereo), the result was Active.

For the next series, the species on record is Canis familiaris. Nature of the series: Effect on mating behavior in spayed dog. The settings on record: Canis lupus familiaris.
With `O=C1C(c2ccccc2)=C(c2ccccc2)[C@H]2C3CCC(C3)[C@@]12N1CCCCC1` (relative stereo), the outcome was inactive.
